Test results taken from ChEMBL document CHEMBL3097997, “Synthesis and anticancer activities of thieno[3,2-d]pyrimidines as novel HDAC inhibitors” (Bioorg Med Chem, 2014).

Assays:
HCT-116 [1] = assay: Antiproliferative activity against human HCT116 cells after 72 hrs by MTT assay; assay type: functional, cell-based; conditions: HCT-116, 72 h
[2] = molecular target: Histone deacetylase (Homo sapiens) (UniProt Q13547+O15379+Q9UBN7+Q92769+Q9UQL6+Q8WUI4+Q9BY41+Q96DB2+P56524+Q9UKV0+Q969S8); conditions: HeLa, at 1 µM
MCF7 = assay: Antiproliferative activity against human MCF7 cells after 72 hrs by MTT assay; assay type: functional, cell-based; conditions: MCF7, 72 h
HeLa = assay: Antiproliferative activity against human HeLa cells after 72 hrs by MTT assay; assay type: functional, cell-based
HCT-116 [3] = assay: Cell cycle arrest in human HCT116 cells assessed as accumulation at G2/M phase at 2.5 uM after 24 hrs by propidium iodide staining-based flow cytometric analysis (reference value: 15.6%); assay type: functional
How it was run: (§1)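 HCT-116 cells seeded at 2 × 10^5 per well in six-well plates, treated 24 h with compound at 2.5, 5 or 10 μM alongside untreated control, then harvested, fixed in cold 70% ethanol and stained with PI solution (final 50 μg/mL PI, 0.1 mg/mL RNase A, 0.05% Triton X-100) for 40 min at 37 °C. Phase distribution read by flow cytometry.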

Histone deacetylase = assay: Inhibition of HDAC in human HeLa cell nuclear extract using fluor de Lys as substrate after 15 mins by fluorimetric analysis; assay type: protein assay
How it was run: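 Fluorimetric HDAC kit assay: HeLa nuclear extract (15 μL) combined with 10 μL of 5× compound, then 25 μL fluorogenic substrate added; deacetylation ran 15 min at room temperature and was stopped with TSA-containing developer. Fluorescence read after a further 15 min at excitation 360 nm, emission 460 nm.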

HCT-116 [4] = assay: Cell cycle arrest in human HCT116 cells assessed as accumulation at G1 phase at 10 uM after 24 hrs by propidium iodide staining-based flow cytometric analysis (reference value: 48.1%); assay type: functional; how it was run: as §1
HCT-116 [5] = assay: Cell cycle arrest in human HCT116 cells assessed as accumulation at S phase at 2.5 uM after 24 hrs by propidium iodide staining-based flow cytometric analysis (reference value: 36.3%); assay type: functional; how it was run: as §1
HCT-116 [6] = assay: Cell cycle arrest in human HCT116 cells assessed as accumulation at G2/M phase at 5 uM after 24 hrs by propidium iodide staining-based flow cytometric analysis (reference value: 15.6%); assay type: functional; how it was run: as §1
HCT-116 [7] = assay: Cell cycle arrest in human HCT116 cells assessed as accumulation at G2/M phase at 10 uM after 24 hrs by propidium iodide staining-based flow cytometric analysis (reference value: 15.6%); assay type: functional; how it was run: as §1
HCT-116 [8] = assay: Cell cycle arrest in human HCT116 cells assessed as accumulation at G1 phase at 2.5 uM after 24 hrs by propidium iodide staining-based flow cytometric analysis (reference value: 48.1%); assay type: functional; how it was run: as §1
HCT-116 [9] = assay: Cell cycle arrest in human HCT116 cells assessed as accumulation at S phase at 10 uM after 24 hrs by propidium iodide staining-based flow cytometric analysis (reference value: 36.3%); assay type: functional; how it was run: as §1
HCT-116 [10] = assay: Cell cycle arrest in human HCT116 cells assessed as accumulation at S phase at 5 uM after 24 hrs by propidium iodide staining-based flow cytometric analysis (reference value: 36.3%); assay type: functional; how it was run: as §1
HCT-116 [11] = assay: Cell cycle arrest in human HCT116 cells assessed as accumulation at sub G1 phase after 24 hrs by propidium iodide staining-based flow cytometric analysis; assay type: functional; how it was run: as §1
HCT-116 [12] = assay: Cell cycle arrest in human HCT116 cells assessed as accumulation at sub G1 phase at 5 uM after 24 hrs by propidium iodide staining-based flow cytometric analysis relative to control; assay type: functional; how it was run: as §1
HCT-116 [13] = assay: Cell cycle arrest in human HCT116 cells assessed as accumulation at sub G1 phase at 2.5 uM after 24 hrs by propidium iodide staining-based flow cytometric analysis relative to control; assay type: functional; how it was run: as §1
HCT-116 [14] = assay: Cell cycle arrest in human HCT116 cells assessed as accumulation at G1 phase at 5 uM after 24 hrs by propidium iodide staining-based flow cytometric analysis (reference value: 48.1%); assay type: functional; how it was run: as §1
HCT-116 [15] = assay: Cell cycle arrest in human HCT116 cells assessed as accumulation at sub G1 phase at 10 uM after 24 hrs by propidium iodide staining-based flow cytometric analysis relative to control; assay type: functional; how it was run: as §1

SMILES: O=C(CCCCCOc1ccc(-c2nc(N3CCOCC3)c3sccc3n2)cc1)NO
- IC50 (HCT-116 [1]): 14 µM
- inhibition [2]: 18.8%
- IC50 (MCF7): > 20 µM
- IC50 (HeLa): 12 µM

SMILES: O=C(CCCCCCOc1cccc(-c2nc(N3CCOCC3)c3sccc3n2)c1)NO
- Activity (HCT-116 [3]): 16.8%
- IC50 (Histone deacetylase): 0.38 µM
- IC50 (HCT-116 [1]): 4 µM
- Activity (HCT-116 [4]): 50.3%
- Activity (HCT-116 [5]): 15.2%
- Activity (HCT-116 [6]): 31.4%
- inhibition [2]: 76.8%
- Activity (HCT-116 [7]): 26.5%
- Activity (HCT-116 [8]): 68.1%
- Activity (HCT-116 [9]): 20.8%
- Activity (HCT-116 [10]): 18.9%
- Activity (HCT-116 [11]): Dose-dependent effect
- Activity (HCT-116 [12]): 42.2%
- IC50 (MCF7): 4.8 µM
- Activity (HCT-116 [13]): 30.5%
- IC50 (HeLa): 4 µM
- Activity (HCT-116 [14]): 49.7%
- Activity (HCT-116 [15]): 44.5%

SMILES: O=C(CCCCCCOc1ccc(-c2nc(N3CCOCC3)c3sccc3n2)cc1)NO
- IC50 (HCT-116 [1]): 5.5 µM
- inhibition [2]: 61.7%
- IC50 (MCF7): 5.2 µM
- IC50 (HeLa): 3 µM

SMILES: O=C(CCCCCOc1cccc(-c2nc(N3CCOCC3)c3sccc3n2)c1)NO
- IC50 (HCT-116 [1]): 12.2 µM
- inhibition [2]: 18.7%
- IC50 (MCF7): 9.9 µM
- IC50 (HeLa): 2.4 µM

SMILES: O=C(CCCCCCCOc1cccc(-c2nc(N3CCOCC3)c3sccc3n2)c1)NO
- IC50 (Histone deacetylase): 0.61 µM
- IC50 (HCT-116 [1]): 6.1 µM
- inhibition [2]: 72%
- IC50 (MCF7): 11 µM
- IC50 (HeLa): 11.9 µM

SMILES: O=C(CCCCCCCCOc1cccc(-c2nc(N3CCOCC3)c3sccc3n2)c1)NO
- IC50 (HCT-116 [1]): > 20 µM
- inhibition [2]: 40.6%
- IC50 (MCF7): > 20 µM
- IC50 (HeLa): 20 µM

SMILES: O=C(CCCCCCCCOc1ccc(-c2nc(N3CCOCC3)c3sccc3n2)cc1)NO
- IC50 (HCT-116 [1]): 10.1 µM
- inhibition [2]: 25.4%
- IC50 (MCF7): 18 µM
- IC50 (HeLa): 19 µM

SMILES: O=C(CCCCCCCOc1ccc(-c2nc(N3CCOCC3)c3sccc3n2)cc1)NO
- IC50 (Histone deacetylase): 0.49 µM
- IC50 (HCT-116 [1]): 2.9 µM
- inhibition [2]: 73.8%
- IC50 (MCF7): 10 µM
- IC50 (HeLa): 7.4 µM
